Reference: paper PMC10193561 (ACS Omega, 2023)
Converted amounts (≈) assume the structure as drawn.

What was measured:
A549 cells = assay: Cell proliferation activity assay; format: cell-based; details: Homo sapiens, A549, read-out: IC50 on A549 cells
Method in brief: (§1)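 Cells were kept in DMEM with 10% FBS and 1% penicillin–streptomycin at 37 °C and 5% CO2, and passaged with 0.25% trypsin-EDTA at 80–90% confluency. They were seeded at 5 × 10^3 cells/well, grown 24 h, then given test compound at 5, 10, 20, 40, 60, 80 or 100 μM final, with 1% DMSO as control. Read-out was MTT absorbance at 490 nm, as viability versus control. IC50 was fitted from viability data; 3–5 replicates per sample; mean ± SD of three independent experiments.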

MCF-7 cells = assay: Cell proliferation activity assay; format: cell-based; details: Homo sapiens, MCF7, read-out: IC50 on MCF-7 cells
Method in brief: as §1

HeLa cells [1] = assay: Cell proliferation activity assay; format: cell-based; details: Homo sapiens, read-out: IC50 on HeLa cells
Method in brief: as §1

[2] = Solubility measurement in distilled water; format: physicochemical; details: 37 °C, thermodynamic from solid
Method in brief: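 Excess solid test compound in distilled water was shaken 24 h at 37 °C (100 rpm), then centrifuged at 10,000 rpm for 10 min. Supernatant absorbance was read at 217 nm and solubility calculated from a standard curve.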

HeLa cells [3] = assay: Annexin V/PI apoptosis assay by flow cytometry; format: cell-based; details: 20 μM, 24 h, control group 6.2%

Which IC50 (A549 cells) does the source give for `CC(C)=CCC[C@](C)(O)[C@H]1CC[C@]2(C)[C@@H]1[C@H](O)C[C@@H]1[C@@]3(C)CC[C@H](O[C@@H]4O[C@H](CO)[C@@H](O)[C@H](O)[C@H]4O)C(C)(C)[C@@H]3CC[C@]12C` [Rh2, Ginsenoside Rh2] here?
Its IC50 is 85.3 µM.

And the IC50 (MCF-7 cells)?
The IC50 was 73.6 µM.

And the IC50 (HeLa cells [1])?
Its IC50 is 68 µM.

What about the solubility at 24 h [2] of the same molecule?
Its solubility at 24 h is 74 µg/mL (≈ 119 µM).

And the “percentage of early and late apoptosis” value (HeLa cells [3])?
The value was 5.3%.
